Experiments:
Format in all cases: functional
TK-10 [1] = assay: Growth inhibition of human TK10 cells; conditions: read-out: LC50 (the source's name)
NCI-H23 = assay: Growth inhibition of human NCI-H23 cells assessed tumor cell growth at 10^-5 M; set-up: scale not given: the % may be the effect or the level left
Method in brief: (§1)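 NCI 60-human-tumor-cell-line panel screen. Each compound was tested at a single concentration of 10^-5 M, and percent growth of tumor cells was recorded for each cell line. Growth inhibition was expressed from these percent-growth values.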

CAKI-1 [2] = assay: Growth inhibition of human Caki1 cells assessed tumor cell growth at 10^-5 M; set-up: scale not given: the % may be the effect or the level left; method in brief: as §1
MDA-MB-231 = assay: Growth inhibition of human MDA-MB-231 cells assessed tumor cell growth at 10^-5 M; set-up: scale not given: the % may be the effect or the level left; method in brief: as §1
SK-MEL-5 = assay: Growth inhibition of human SK-MEL-5 cells
OVCAR-5 = assay: Growth inhibition of human OVCAR5 cells
KM12 = assay: Growth inhibition of human KM12 cells
TK-10 [3] = assay: Growth inhibition of human TK10 cells assessed tumor cell growth at 10^-5 M; set-up: scale not given: the % may be the effect or the level left
Method in brief: (§2)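 Single-dose screen at 10^-5 M across the 60 human tumor cell line panel, run to NCI standards. The value is the percent growth of each cell line in the presence of compound. Compounds active at this dose moved on to five-concentration testing (10^-4 to 10^-8 M).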

SK-MEL-2 = assay: Growth inhibition of human SK-MEL-2 cells
HL-60(TB) [4] = assay: Growth inhibition of human HL-60(TB) cells
SF-539 = assay: Growth inhibition of human SF539 cells assessed tumor cell growth at 10^-5 M; set-up: scale not given: the % may be the effect or the level left; method in brief: as §1
OVCAR-3 = assay: Growth inhibition of human OVCAR3 cells
SK-OV-3 = assay: Growth inhibition of human SKOV3 cells
PC-3 = assay: Growth inhibition of human PC3 cells assessed tumor cell growth at 10^-5 M; set-up: scale not given: the % may be the effect or the level left; method in brief: as §1
T47D = assay: Growth inhibition of human T47D cells assessed tumor cell growth at 10^-5 M; set-up: scale not given: the % may be the effect or the level left; method in brief: as §2
SR = assay: Growth inhibition of human SR cells assessed tumor cell growth at 10^-5 M; set-up: scale not given: the % may be the effect or the level left; method in brief: as §2
COLO 205 = assay: Growth inhibition of human COLO205 cells assessed tumor cell growth at 10^-5 M; set-up: scale not given: the % may be the effect or the level left; method in brief: as §1
A549 = assay: Growth inhibition of human A549 cells
CAKI-1 [5] = assay: Growth inhibition of human Caki1 cells
HCT-15 = assay: Growth inhibition of human HCT15 cells
SF-295 = assay: Growth inhibition of human SF295 cells
HL-60(TB) [6] = assay: Growth inhibition of human HL-60(TB) cells assessed tumor cell growth at 10^-5 M; set-up: scale not given: the % may be the effect or the level left
Method in brief: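 HL-60(TB), part of the 60-line panel, tested at a single concentration of 10^-5 M. The read-out is percent tumor cell growth relative to untreated growth.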

SW-620 = assay: Growth inhibition of human SW620 cells
MDA-MB-435 = assay: Growth inhibition of human MDA-MB-435 cells
HOP-62 = assay: Growth inhibition of human HOP62 cells
[7] = read-out: LC50 (the source's name)

## CC1=NN(c2cccc(Cl)c2)C(=O)/C1=C\c1c(O)ccc2ccccc12
TK-10 [1]
  CC50: > 100 µM
NCI-H23
  Activity: -1.95%
CAKI-1 [2]
  Activity: 34.96%
MDA-MB-231
  Activity: 4.08%
SK-MEL-5
  GI50: > 100 µM
SK-MEL-5; [7]
  CC50: > 100 µM
OVCAR-5
  GI50: > 100 µM
OVCAR-5; [7]
  CC50: > 100 µM
KM12
  GI50: > 100 µM
KM12; [7]
  CC50: > 100 µM
TK-10 [3]
  Activity: 17.23%
SK-MEL-2
  GI50: 21.8 µM
SK-MEL-2; [7]
  CC50: > 100 µM
HL-60(TB) [4]
  GI50: > 100 µM
HL-60(TB) [4]; [7]
  CC50: > 100 µM
SF-539
  Activity: 72.26%
OVCAR-3
  GI50: 58.8 µM
OVCAR-3; [7]
  CC50: > 100 µM
SK-OV-3
  GI50: 26.3 µM
SK-OV-3; [7]
  CC50: > 100 µM
PC-3
  Activity: 33.03%
T47D
  Activity: 2.21%
SR
  Activity: 29.7%
COLO 205
  Activity: -80.64%
A549
  GI50: > 100 µM
A549; [7]
  CC50: > 100 µM
CAKI-1 [5]
  GI50: > 100 µM
CAKI-1 [5]; [7]
  CC50: > 100 µM
HCT-15
  GI50: > 100 µM
HCT-15; [7]
  CC50: > 100 µM
SF-295
  GI50: 22.9 µM
SF-295; [7]
  CC50: > 100 µM
HL-60(TB) [6]
  Activity: 104.49%
SW-620
  GI50: > 100 µM
SW-620; [7]
  CC50: > 100 µM
MDA-MB-435
  GI50: > 100 µM
MDA-MB-435; [7]
  CC50: > 100 µM
HOP-62
  GI50: 31.6 µM
HOP-62; [7]
  CC50: > 100 µM

From ChEMBL document CHEMBL1811814, “Synthesis and evaluation of indole, pyrazole, chromone and pyrimidine based conjugates for tumor growth inhibitory activities--development of highly efficacious cytotoxic agents” (Eur J Med Chem, 2010)
